The full list was thinned out, with hits kept by preference.
HUVEC prolif 384 – human endothelial cell proliferation inhibition | HUVEC proliferation, CellTiter-Glo luminescence, 72 h; stronger effect = lower value | viability, % at 10 µM (by protocol) | actives 1.1% (n = 86,000) | AID 648;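 active means viability at or below 30%; inactive means viability above 30%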;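 further: 100% = median luminescence of DMSO-only cell control wells on each plate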
H69AR growth 86K – growth inhibitors of human H69AR lung tumor cells; actives 6% (n = 85,000); viability, % at 10 µM; H69AR lung tumor viability, ATP luminescence, 72 h; stronger effect = lower value;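 active means viability at or below 40%; inactive means viability above 40%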;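 further: multidrug resistant small cell line overexpressing MRP-1 efflux transporter; 100% = mean luminescence of untreated control wells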
Fibroblast inh – blocks proliferation of human lung fibroblasts | LL 47 human lung fibroblast viability, ATP luminescence; stronger effect = lower value | viability, % at 10 µM | actives 1.1% (n = 85,000);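 active means viability at or below 50% in the single dose screen; inactive means viability above 50%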;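 further: compound exposure lasted 72 h before the ATP readout; 100% = median luminescence of untreated cell-only wells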
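Material: Human LL 47 lung fibroblast cells | Input: 1,150 cells/well | Buffer or medium: IMEM plus 15% FBS | Compound dosing: 0.1% DMSO in all compound wells | Times: Overnight cell rest, 72 h compound treatment at 37 °C | Signal: CellTiter-Glo luminescence measuring cellular ATP | Measure: % viability versus median cells-only luminescence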
bCat KO growth – beta-catenin-lacking colon tumor cell growth suppression; AID 818; actives 1.5% (n = 140,000); HCT116 beta-catenin knockout viability, CellTiter-Glo, 60 h; stronger effect = lower value; viability, % at 10 µM;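 active means viability at or under a set limit, the compound median less 4 SD, cut at about 6% in these data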;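 further: 0% = Hyamine 1622 control at 20 µM and 100% = untreated cell control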
HCT116 PTEN-null – PTEN-deleted cell growth suppression; HCT116 PTEN-null viability, CellTiter-Glo, 60 h; stronger effect = lower value; viability, % at 10 µM; actives 1.2% (n = 140,000); AID 827;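 active means viability at or below a set limit, 4 SD under the median of all tested compounds, cut at about 3.7% in these data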;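 further: PTEN knockout HCT116 line with beta catenin targeted HCT116 as companion control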
The depositor's hits bear a star; . = not tested or not shown.

SMILES | HUVEC prolif 384 | H69AR growth 86K | Fibroblast inh | bCat KO growth | HCT116 PTEN-null
CCOc1ccccc1C(=O)N1CCC(n2nnc3cc(C)ccc32)CC1 | 101 | 89 | 101 | 84 | 88
O=C(CCNc1cc(Cl)cc(Cl)c1)c1ccco1 | 90 | 83 | 100 | 12 | 55
CC1=CC(C)(C)N2C(=O)C3(C(C#N)=C(N)OC4=C3C(=O)CCC4)c3c(C)c(C)cc1c32 (stereo not drawn) | . | . | . | 87 | 85
COc1cccc(/C(O)=C/c2nc3ccc(C(=O)NCCc4ccc(Cl)cc4)cc3[nH]c2=O)c1 | . | . | . | 1.5* | 1.2*
CCCCNc1c(NC(C)=O)c(=O)oc2ccccc12 | . | . | . | 90 | 97
CCCCCNC(CC(=O)Nc1ccc(OC)cc1)C(=O)O (stereo not drawn) | 99 | 96 | 103 | . | .
Cn1c(=O)c2c(-c3ccccc3)n3c4ccccc4ncc3c2n(C)c1=O | 70 | 38* | 91 | . | .
Nc1nc(Nc2ccc(Cl)cc2)nc2ccccc12 | 56 | 21* | 81 | 17 | 22
CCOc1cc(-c2noc(-c3ccncc3)n2)cc(Br)c1OC | 65 | 20* | 109 | 89 | 85
CCc1nnc2n1N=C(c1ccc(-c3ccc(Cl)cc3Cl)o1)CS2 | 97 | 84 | 95 | . | .
c1ccc(Cn2nnc3c(N4CCOCC4)ncnc32)cc1 | . | . | . | 105 | 85
CCOC(=O)c1c(NC(=O)c2ccco2)n(C2CCCCC2)c2nc3ccccc3nc12 | 96 | 36* | 105 | 71 | 65
CC(C)Cn1[nH]c2c3c(ccc2c1=O)C(=O)c1ccccc1C3=O | . | . | . | 65 | 58
COc1ccc(C(=O)/C=C/c2ccc(OC)c(O)c2)c(F)c1 | . | . | . | 5.6* | 6
O=C(Cc1c(Sc2ccccc2)c2ccccc2n1Cc1ccccc1)NCCO | . | . | . | 68 | 61
CN1CCN(c2cc(-c3ccccc3)nc3cc(-c4ccc(F)cc4)nn23)CC1 | . | . | . | 3.8* | 1.3*
Cc1c(Cl)cccc1N/C(SCC(=O)N1CCCCCC1)=C(/C#N)c1nc2ccccc2s1 | . | . | . | 1.7* | 1.6*
Cc1cc(OCCCCCNCCO)cc(C)c1Cl | 73 | 37* | 75 | 14 | 3.6*
Cc1nn(Cc2ccc(Cl)cc2)c(C)c1NC(=O)c1cc(-c2ccc3c(c2)OCO3)on1 | 49 | 81 | 105 | 92 | 83
COc1cccc(NC(=O)Cc2nc(-c3ccccc3)sc2-c2ccc(C)cc2)c1 | . | . | . | 72 | 63
S=c1[nH]nc(COc2ccc(Cl)cc2)n1C1CCCCC1 | 89 | 64 | 88 | 90 | 90
O=C(CCN1C(=O)S/C(=C\c2cccs2)C1=O)NC1=NCCS1 | . | . | . | 98 | 96
CC(SCC(=O)NC12CC3CC(CC(C3)C1)C2)C(=O)O (stereo not drawn) | . | . | . | 82 | 84
CCCOc1c(OC)cccc1C1CC(=O)Nc2cc3c(cc21)OCCO3 (stereo not drawn) | 60 | 15* | 91 | 11 | 13
CC(=O)Nc1ccccc1NC(=O)CN(C)S(=O)(=O)c1ccc(C)cc1 | 100 | 99 | 108 | 92 | 97
SMILES | HUVEC prolif 384 | H69AR growth 86K | Fibroblast inh | bCat KO growth | HCT116 PTEN-null
CCOc1cccc(NCc2cc3c(C(C)(C)C)nn(-c4ccccc4)c3[nH]c2=O)c1 | 100 | 48 | 91 | 84 | 92
Cc1nc(SCC(=O)OCc2ccccc2)c2c(=O)n(C)c(=O)n(C)c2n1 | 99 | 106 | 106 | 88 | 97
COc1ccc(-c2ccc(-c3noc(-c4ccccc4OC)n3)c(OC)n2)cc1 | 72 | 34* | 100 | 88 | 100
Cc1cc(SCC#N)n2nc(C)c(-c3ccccc3)c2n1 | 53 | 26* | 74 | 82 | 74
COc1cc(/C=N/NC(=O)C2C3CCCCC32C)cc(Br)c1O (stereo not drawn) | . | . | . | 89 | 93
CSc1ccc(C2C(C#N)=C(N)Oc3c2ccc(=O)c2c(C)oc(C)c32)cc1 (stereo not drawn) | 64 | 10* | 95 | 76 | 80
CCOC(=O)C1=C(C)N=c2s/c(=C3/C(=O)Nc4ccccc43)c(=O)n2C1c1ccc(C)cc1 (stereo not drawn) | 3.2* | 1.8* | 88 | 106 | 91
CCN1C(=O)/C(=C2/Sc3ccc(OC)cc3N2C)SC1=Nc1cccc(O)c1 | 95 | 24* | 80 | 72 | 73
Cc1ccnc2c(N3C(=O)C4C5c6ccccc6C(c6ccccc65)C4C3=O)cccc12 (stereo not drawn) | . | . | . | 64 | 70
COc1cc(-c2nnc3sc(-c4ccco4)nn23)cc(OC)c1OC | 77 | 18* | 86 | 44 | 41
OCCN1CCN(C(c2cccs2)c2ccc3cccnc3c2O)CC1 (stereo not drawn) | 57 | 40 | 58 | 14 | 10
Cc1c(C(=O)N2CCc3ccccc32)cnn1C | . | . | . | 93 | 105
C/C(=N/NC(=O)CCCOc1ccc(Cl)cc1Cl)c1ccc(C)o1 | . | . | . | 100 | 99
CC(C)Cc1nc2oc3c(N4CCN(C)CC4)ncnc3c2c2c1CCCC2 | 94 | 84 | 104 | 89 | 85
CN1CCc2nc3sc(C(=O)C45CC6CC(CC(C6)C4)C5)c(N)c3cc2C1 | . | . | . | 3.5* | 0.6*
Cc1c(C(=O)Nc2ccc(F)cc2)oc2ccc(S(=O)(=O)N3CCC4(CC3)OCCO4)cc12 | 67 | 33* | 90 | 47 | 39
CCN1C(=O)/C(=C/c2ccc(N3CCCC3)cc2)NC1=S | . | . | . | 60 | 63
COc1ccc(NC(=O)CC(c2ccc(F)cc2)c2ccc(OC(C)C)cc2)cc1 (stereo not drawn) | . | . | . | 79 | 91
CC(C)c1nnc(N2C(=O)c3oc4ccccc4c(=O)c3C2c2ccco2)s1 (stereo not drawn) | . | . | . | 98 | 97
O=C(CCC(=O)Nc1ccccc1)NNC(=O)COc1ccccc1 | . | . | . | 89 | 94
CCOC(=O)c1c(C)[nH]c(C2=NNC(=Nc3cccc(Cl)c3)SC2)c1C | . | . | . | 2.8* | 2.1*
COc1ccc(/C=C\C(=O)CC(O)(c2ccccc2)C(F)(F)F)cc1 (stereo not drawn) | 87 | 1.2* | 88 | 10 | 11
O=C(Nc1ccc(-c2nc3c(ccc4ccccc43)o2)cc1)c1ccco1 | 69 | 19* | 40* | 19 | 16
COc1ccc(C(=O)CSc2nc3ccc([N+](=O)[O-])cc3[nH]2)cc1 | . | . | . | 85 | 78
Cc1cccc(CN2CCN(C(c3ccccc3)c3ccc(Cl)cc3)CC2)c1 (stereo not drawn) | 80 | 89 | 96 | 87 | 78
Clc1ccc(-n2ncc3c(NCc4ccco4)ncnc32)cc1 | 75 | 12* | 80 | 46 | 49
COc1ccccc1NS(=O)(=O)c1cccc(C(=O)N/N=C2\CC(=O)CC(C)(C)C2)c1 | . | . | . | 98 | 84
Cn1c(SCC(=O)N/N=C/C=C/c2ccco2)nc2ccccc21 | . | . | . | 74 | 73

High-throughput results from PubChem.
